Experiments:
A549 [1] = test: Growth inhibition of human A549 cells at 10 uM after 48 hrs by SRB assay relative to control; format: functional; settings: A549, 48 h, read-out: GI
Summary of the method: (§1)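 Primary SRB screen of every compound at a single concentration of 10 µM. Growth inhibition is expressed relative to control.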

PC-3 [2] = test: Growth inhibition of human PC3 cells at 10 uM after 48 hrs by SRB assay relative to control; format: functional; settings: PC-3, 48 h, read-out: GI; summary of the method: as §1
HCT-116 [3] = test: Growth inhibition of human HCT116 cells at 10 uM after 48 hrs by SRB assay relative to control; format: functional; settings: HCT-116, 48 h, read-out: GI; summary of the method: as §1
MCF7 [4] = test: Growth inhibition of human MCF7 cells at 10 uM after 48 hrs by SRB assay relative to control; format: functional; settings: MCF7, 48 h, read-out: GI; summary of the method: as §1
MIA PaCa-2 [5] = test: Growth inhibition of human MIAPaCa2 at 10 uM after 48 hrs by SRB assay relative to control; format: functional; settings: MIA PaCa-2, 48 h, read-out: GI; summary of the method: as §1
A549 [6] = test: Cytotoxicity against human A549 cells assessed as reduction in cell viability after 48 hrs by SRB assay; format: functional, cell-based; settings: A549, 48 h
Summary of the method: (§2)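 SRB assay. Compounds active at 10 µM in the primary screen were retested at 1, 2.5 and 5 µM, and IC50 was calculated from these concentrations. The normal breast epithelial line fR2 was tested alongside the cancer lines.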

PC-3 [7] = test: Cytotoxicity against human PC3 cells assessed as reduction in cell viability after 48 hrs by SRB assay; format: functional, cell-based; settings: PC-3, 48 h; summary of the method: as §2
HCT-116 [8] = test: Cytotoxicity against human HCT116 cells assessed as reduction in cell viability after 48 hrs by SRB assay; format: functional, cell-based; settings: HCT-116, 48 h; summary of the method: as §2
MCF7 [9] = test: Cytotoxicity against human MCF7 cells assessed as reduction in cell viability after 48 hrs by SRB assay; format: functional, cell-based; settings: MCF7, 48 h; summary of the method: as §2
MIA PaCa-2 [10] = test: Cytotoxicity against human MIAPaCa2 cells assessed as reduction in cell viability after 48 hrs by SRB assay; format: functional, cell-based; settings: MIA PaCa-2, 48 h; summary of the method: as §2
[11] = Cytotoxicity against human FR2 cells assessed as reduction in cell viability after 48 hrs by SRB assay; format: cell-based; settings: FR2, 48 h; summary of the method: as §2
[12] = Selectivity index, ratio of IC50 for human FR2 cells to IC50 for human A549 cells; format: functional
Summary of the method: (§3)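 Selectivity index is the IC50 in normal breast epithelial fR2 cells divided by the IC50 in each cancer line. All IC50 values come from the SRB assay.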

[13] = Selectivity index, ratio of IC50 for human FR2 cells to IC50 for human PC3 cells; format: functional; summary of the method: as §3
[14] = Selectivity index, ratio of IC50 for human FR2 cells to IC50 for human HCT116 cells; format: functional; summary of the method: as §3
[15] = Selectivity index, ratio of IC50 for human FR2 cells to IC50 for human MCF7 cells; format: functional; summary of the method: as §3

Structure (SMILES) | inhibition of growth at 10 µM (A549 [1]) | inhibition of growth at 10 µM (PC-3 [2]) | inhibition of growth at 10 µM (HCT-116 [3]) | inhibition of growth at 10 µM (MCF7 [4]) | inhibition of growth at 10 µM (MIA PaCa-2 [5]) | IC50 (A549 [6]) | IC50 (PC-3 [7]) | IC50 (HCT-116 [8]) | IC50 (MCF7 [9]) | IC50 (MIA PaCa-2 [10]) | IC50 [11] | Ratio IC50 [12] | Ratio IC50 [13] | Ratio IC50 [14] | Ratio IC50 [15]
C=C(C)[C@@H]1CC[C@]2(C(=O)O)CC[C@]3(C)[C@H](CC[C@@H]4[C@@]5(C)C/C(=C\c6ccc(Br)cc6)C(=O)C(C)(C)[C@@H]5CC[C@]43C)[C@@H]12 | 72% | 66% | 61% | 68% | 27% | 1.71 µM | 8.3 µM | 4.4 µM | 7.1 µM | > 10 µM | 10.5 µM | 6.15 | 1.267 | 2.39 | 1.481
C=C(C)[C@@H]1CC[C@]2(C(=O)O)CC[C@]3(C)[C@H](CC[C@@H]4[C@@]5(C)C/C(=C\c6cc(Br)ccc6OC)[C@H](O)C(C)(C)[C@@H]5CC[C@]43C)[C@@H]12 | 65% | 7% | 54% | 67% | 16% | 2.8 µM | > 10 µM | 5.44 µM | 5.2 µM | > 10 µM | 10.5 µM | 3.76 | – | 1.93 | 2.025
C=C(C)[C@@H]1CC[C@]2(C(=O)O)CC[C@]3(C)[C@H](CC[C@@H]4[C@@]5(C)C/C(=C\c6c(Cl)cccc6Cl)C(=O)C(C)(C)[C@@H]5CC[C@]43C)[C@@H]12 | 62% | 25% | 33% | 54% | 15% | 7.7 µM | > 10 µM | > 10 µM | 9.07 µM | > 10 µM | 18.2 µM | 2.359 | – | <2.003 | –
C=C(C)[C@@H]1CC[C@]2(C(=O)O)CC[C@]3(C)[C@H](CC[C@@H]4[C@@]5(C)CCC(=O)C(C)(C)[C@@H]5CC[C@]43C)[C@@H]12 [BETUNOLIC ACID] | 62% | 43% | 49% | 43% | 36% | 5.7 µM | > 10 µM | > 10 µM | > 10 µM | > 10 µM | 16.2 µM | 2.838 | – | – | –
C=C(C)[C@@H]1CC[C@]2(C(=O)O)CC[C@]3(C)[C@H](CC[C@@H]4[C@@]5(C)C/C(=C\c6ccsc6)[C@H](O)C(C)(C)[C@@H]5CC[C@]43C)[C@@H]12 | 72% | 35% | 62% | 79% | 70% | > 10 µM | > 10 µM | > 10 µM | 1.71 µM | > 10 µM | 11.1 µM | – | – | – | 6.461
C=C(C)[C@@H]1CC[C@]2(C(=O)O)CC[C@]3(C)[C@H](CC[C@@H]4[C@@]5(C)C/C(=C\c6ccc(Br)o6)[C@H](O)C(C)(C)[C@@H]5CC[C@]43C)[C@@H]12 | 0% | 8% | 25% | 22% | 34% | – | – | – | – | – | – | – | – | – | –
C=C(C)[C@@H]1CC[C@]2(C(=O)O)CC[C@]3(C)[C@H](CC[C@@H]4[C@@]5(C)C/C(=C/C=C/c6ccccc6)[C@H](O)C(C)(C)[C@@H]5CC[C@]43C)[C@@H]12 | 26% | 30% | 40% | 49% | 49% | – | – | – | – | – | – | – | – | – | –
C=C(C)[C@@H]1CC[C@]2(C(=O)O)CC[C@]3(C)[C@H](CC[C@@H]4[C@@]5(C)C/C(=C\c6c(Cl)cccc6Cl)[C@H](O)C(C)(C)[C@@H]5CC[C@]43C)[C@@H]12 | 40% | 38% | 40% | 56% | 38% | > 10 µM | > 10 µM | > 10 µM | > 10 µM | > 10 µM | 13.3 µM | – | – | – | –
C=C(C)[C@@H]1CC[C@]2(C(=O)O)CC[C@]3(C)[C@H](CC[C@@H]4[C@@]5(C)C/C(=C\c6cccc([N+](=O)[O-])c6)C(=O)C(C)(C)[C@@H]5CC[C@]43C)[C@@H]12 | 75% | 41% | 69% | 70% | 31% | 4.7 µM | > 10 µM | 7.6 µM | 7.1 µM | > 10 µM | 12.2 µM | 2.591 | 3.009 | 1.602 | 1.715
C=C(C)[C@@H]1CC[C@]2(C(=O)O)CC[C@]3(C)[C@H](CC[C@@H]4[C@@]5(C)C/C(=C\c6cccnc6)[C@H](O)C(C)(C)[C@@H]5CC[C@]43C)[C@@H]12 | 71% | 26% | 65% | 72% | 63% | 3.4 µM | > 10 µM | 5.04 µM | 3.9 µM | 5.8 µM | 12.4 µM | 3.65 | – | 2.46 | 3.18
C=C(C)[C@@H]1CC[C@]2(C(=O)O)CC[C@]3(C)[C@H](CC[C@@H]4[C@@]5(C)C/C(=C\c6ccc(F)c(Br)c6)[C@H](O)C(C)(C)[C@@H]5CC[C@]43C)[C@@H]12 | 65% | 31% | 57% | 72% | 40% | 4.9 µM | > 10 µM | 8.4 µM | 6.4 µM | > 10 µM | 25.7 µM | 5.253 | – | 3.064 | 4.021
C=C(C)[C@@H]1CC[C@]2(C(=O)O)CC[C@]3(C)[C@H](CC[C@@H]4[C@@]5(C)CC[C@H](O)C(C)(C)[C@@H]5CC[C@]43C)[C@@H]12 [BETULINIC ACID] | 40% | 49% | 42% | 28% | 26% | > 10 µM | > 10 µM | > 10 µM | > 10 µM | > 10 µM | 30.1 µM | – | – | – | –

From ChEMBL document CHEMBL4052644, “Synthesis of novel benzylidene analogues of betulinic acid as potent cytotoxic agents” (Eur J Med Chem, 2017)
